Assay outcomes: PubChem, several laboratories
Sampled rows, rich in hits. Any-hit rate of the full collection: about 1.4%.
p47phox inh: p47phox/p22phox peptide binding inhibitors, primary screen, biochemical, uHTS, NADPH oxidase regulatory subunit; Neutrophil cytosol factor 1 (Homo sapiens), P14598; fluorescence polarization, 2 h; inhibition, % at 24.7 µM; hit rate 0.53% among 220,000; AID 1274, 2008;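 active = inhibition above about 30%, limit read from the data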
Avidin bead fluor: green autofluorescence of compounds with avidin beads – biophysical, 488/530 nm, flow cytometry, artefact control, profiling panel | compound fluorescence 488/530 nm; stronger effect = higher value | fluorescence (KMESF) at 10 µM | hit rate 0.38% among 220,000 | AID 1775, 2009; in the data active = fluorescence above about 47
GSH fluor: compound fluorescence on glutathione beads, profiling panel, artefact control, biophysical, 488/530 nm, flow cytometry; fluorescence (KMESF) at 10 µM; GSH beads flow cytometry, compound fluorescence 488/530 nm; stronger effect = higher value; AID 1776, 2009; hit rate 0.25% among 190,000; in the data active = fluorescence above about 89;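 note: glutathione beads carrying GST-tagged Bcl family fusion proteins plus one bare bead set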
PMI act: activators of human PMI, primary screen, biochemical, fluorescence intensity, near-Km mannose 6-phosphate; Mannose-6-phosphate isomerase (Homo sapiens), P34949; purified human PMI, coupled resazurin fluorescence, 20 min; stronger effect = higher value; 1 = vehicle control, 0 substrate-free wells; activation factor at 20 µM; hit rate 0.005% among 190,000; AID 1214, 2008;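 active = activation factor of 2 or more at 20 µM, relative to plate controls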
Target sequence (P34949 whole entry, looked up): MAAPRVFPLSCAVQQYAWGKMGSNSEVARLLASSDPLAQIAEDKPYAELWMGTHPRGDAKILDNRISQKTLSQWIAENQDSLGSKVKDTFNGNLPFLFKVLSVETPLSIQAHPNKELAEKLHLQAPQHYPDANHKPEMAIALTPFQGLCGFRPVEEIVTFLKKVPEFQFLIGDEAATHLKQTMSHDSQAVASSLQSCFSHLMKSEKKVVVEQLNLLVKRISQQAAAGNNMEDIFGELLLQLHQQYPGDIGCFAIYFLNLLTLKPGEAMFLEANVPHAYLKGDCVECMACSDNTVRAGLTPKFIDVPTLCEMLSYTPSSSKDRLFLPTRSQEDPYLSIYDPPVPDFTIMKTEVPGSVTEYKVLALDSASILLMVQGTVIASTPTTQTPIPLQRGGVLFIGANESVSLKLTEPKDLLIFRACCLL
Diaphorase act: compounds boosting diaphorase resazurin reduction – biochemical, uHTS, resorufin fluorescence, counter-screen for diaphorase-coupled primary assays, primary screen | Diaphorase/resazurin coupled assay, 16 min; stronger effect = higher value; 1 = vehicle wells, 0 = NADH-free wells | activation factor at 20 µM | hit rate 0.005% among 190,000;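 active = diaphorase activity raised at least twofold by the compound at 20 µM; inactive = activation factor below 2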
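Material: bacterial diaphorase enzyme (C. kluyveri); amount: enzyme 0.07 U/mL final; reagent: NADH substrate 0.114 mM plus resazurin dye 0.1 mM, final; doses: single compound dose of 20 µM, 1% DMSO final; timing: 16 min enzyme reaction, ambient temperature; measured by: fluorescence of resorufin, 544 nm excitation, 590 nm emission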
PMI act hi M6P: human PMI activators, high substrate, primary screen, biochemical, fluorescence intensity, near-saturating mannose 6-phosphate | Mannose-6-phosphate isomerase (Homo sapiens), P34949 | coupled PMI enzyme assay, resazurin fluorescence, 20 min; stronger effect = higher value; 1 = untreated enzyme, 0 = substrate-free blank | activation factor at 20 µM | hit rate 0.34% among 190,000 | AID 1216, 2008;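 active = activation factor of 2 or more at 20 µM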
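Test system – human PMI in coupled enzyme assay · Timing – 20 min incubation at room temperature · Detection – Diaphorase-driven resazurin-to-resorufin fluorescence, excitation 544, emission 590 nm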
Hits are given with their value; i = inactive; nt = not tested or not shown.

SMILES	p47phox inh	Avidin bead fluor	GSH fluor	PMI act	Diaphorase act	PMI act hi M6P
Cn1c(-c2ccc(C(C)(C)C)cc2)n[nH]c1=S	i	i	i	i	i	i
CCN(CC)C(=S)Nc1ccc(C(=O)OC)cc1	i	i	i	i	i	i
CC(C)c1nc(C#N)c(NN)o1	i	i	nt	nt	nt	nt
COc1ccc(S(=O)(=O)CCc2nnc(NC(=O)c3cccs3)s2)cc1	i	i	i	i	i	i
CCOC(=O)CN(C(=O)CSc1nnc2c(n1)[nH]c1ccc(F)cc12)c1ccccc1	i	i	i	i	i	i
COc1ccc(N2CCN(c3oc(-c4ccccc4OC)nc3C#N)CC2)cc1	53.8	i	i	i	i	i
C=CCNC(=S)N/N=C/c1ccc(C)c([N+](=O)[O-])c1	i	i	i	i	i	i
Cc1ccc(NC(=O)CCn2nc(C)cc2C)c(C)c1	i	i	i	i	i	i
CC1=NOC(=O)/C1=C\c1ccc(-c2ccc(Br)cc2)o1	44	i	i	i	i	i
O=C(CSc1nc2cc(Cl)ccc2o1)c1cccs1	i	i	i	i	i	i
Cc1ccc(SCc2cc(=O)[nH]c(Nc3nc(C)c4ccc(C)cc4n3)n2)cc1	i	i	i	i	i	2
COC(=O)Nc1ccc(C)c2nsnc12	i	i	i	i	i	i
N#Cc1c(C(F)(F)F)cc(C2CC2)[nH]c1=O	i	85	i	i	i	i
Cc1ccc(-n2c(N)c(C(=O)Nc3c(C)n(C)n(-c4ccccc4)c3=O)c3nc4ccccc4nc32)cc1C	i	i	i	i	i	i
COc1ccc(-c2cc(C(F)(F)F)n3nc(N)nc3n2)cc1	i	i	i	i	i	i
Cc1ccc(NS(=O)(=O)c2cccc(C(=O)OCC(=O)NCc3ccco3)c2)cc1	i	i	231	i	i	i
NS(=O)(=O)c1ccc(CCNC(=O)c2cncc(Br)c2)cc1	i	50	i	i	i	i
O=C(N/N=C/c1cn(-c2ccccc2)nc1-c1cccnc1)c1cccnc1	i	62	i	i	i	i
CC1CCC/C(=N\Nc2ccc(Cl)c(C(=O)O)c2)C1 (centres undefined)	i	i	i	i	i	2.1
Cc1ccc(N(CC(=O)NCc2ccc(F)cc2)C(=O)c2csnn2)c(C)c1	i	i	i	i	i	i
N#Cc1nc(COc2ccc(-c3ccccc3)cc2)oc1NCCCN1CCOCC1	i	233	i	i	i	i
O=C(Nc1cccc(O)c1)c1ccc(Br)cc1	i	i	i	i	i	i
CCOc1ccc2c(c1)C(c1cccs1)=NNC(c1cccnc1)=N2	44	i	i	i	i	i
C=CCN1C=CC(=CC=C(C#N)C#N)C=C1	i	i	nt	nt	nt	nt
Cn1ncc2c(=O)n(CC(=O)NC34CC5CC(CC(C5)C3)C4)cnc21	i	84	i	i	i	i
SMILES	p47phox inh	Avidin bead fluor	GSH fluor	PMI act	Diaphorase act	PMI act hi M6P
Nc1nonc1-c1noc(N2CCCCC2)n1	i	i	i	i	i	i
COc1ccc(-c2cc(=O)oc3cc(OCC(=O)c4cccc([N+](=O)[O-])c4)ccc23)cc1	63.8	i	i	i	i	i
COc1ccc(-n2c3c(cc(C(=O)NNc4ccccc4C)c2=O)C(=O)CC(C)(C)C3)cc1	i	i	i	i	i	2
COc1ccccc1Sc1ccccc1/C=N/NC(N)=O	i	i	i	i	i	i
COc1ccc(-c2cc(=O)oc3cc(OCC(C)=O)ccc23)cc1	i	i	i	i	i	i
CCSC1=NC2(CCCCC2)Nc2sc3c(c21)CCCC3	i	i	i	i	i	i
